Measured values from ChEMBL document CHEMBL1123516, “Substituted 1,3,4-thiadiazoles with anticonvulsant activity. 1. Hydrazines” (J Med Chem, 1986).

What was measured:
Mus musculus [1] = test: Anticonvulsant activity tested by maximal electroshock test (MES) in mouse after 1 hr of administration; assay type: functional
Method in brief: (§1)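 Male BKW mice (LACA origin), 18-22 g, dosed ip or po with compound dissolved or suspended in 2% Tween 80 in distilled water. Readout was block of hind limb tonic seizure. ED50 was derived by probit analysis using the computerized Bliss method.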

Mus musculus [2] = test: Anticonvulsant activity tested by maximal metrazole seizure (MMS) test in mouse after 1 hr of administration; assay type: functional
Method in brief: (§2)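 Male BKW mice, 18-22 g, dosed orally with compound in 2% Tween 80/water. Metrazol 120 mg/kg ip was given 1 h after dosing. ED50 for block of hind limb tonic seizure was derived by Bliss probit analysis.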

[3] = Neurotoxicity by performing a rotarod test in mouse after 1 hr of administration; assay type: toxicity, organism-based; details: in vivo
Method in brief: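 Male BKW mice, 18-22 g, were pre-trained on a rotorod turning at 16 rpm (3 cm drum). They were dosed ip or po in 2% Tween 80/water and tested at timed intervals. TD50, the dose at which 50% fell off the rod, was derived by probit analysis.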

Rattus norvegicus [4] = test: Maximum percent fall in mean arterial blood pressure was evaluated by injecting 100 mg/kg perorally in DOCA hypertensive rats; assay type: functional; details: route oral
[5] = Protective index (rat) was from the ratio of plasma concentration at which side effects occur by plasma concentration at which anticonvulsant activity occur.; assay type: functional
Method in brief: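 Rat plasma drug concentration at rotorod impairment was divided by the plasma concentration at MES anticonvulsant activity. Both were measured by HPLC-UV in plasma from dosed rats.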

Rattus norvegicus [6] = test: Inhibition of hind limb tonus was tested by maximal metrazole seizure test after 4 hr of peroral administration; assay type: functional; details: Hindlimb, po
Rattus norvegicus [7] = test: Inhibition of hind limb tonus was tested by maximal metrazole seizure test after 1 hr of peroral administration of compound; assay type: functional; details: Hindlimb, po
Rattus norvegicus [8] = test: Inhibition of hind limb tonus was tested at time of peak effect by maximal electroshock test (MES) on intraperitoneal administration of compound in rats; assay type: functional; details: Hindlimb, ip
Rattus norvegicus [9] = test: Inhibition of hind limb tonus was tested by maximal electroshock test (MES) in rat after 4 hr of peroral administration; assay type: functional; details: Hindlimb, po
Rattus norvegicus [10] = test: Inhibition of hind limb tonus was tested by maximal electroshock test (MES) in rat after 1 hr of peroral administration; assay type: functional; details: Hindlimb, po
Mus musculus [11] = test: Inhibition of hind limb tonus was tested at time of peak effect by maximal electroshock test (MES) in mouse on intraperitoneal administration of compound; assay type: functional; details: Hindlimb, ip; method in brief: as §1
Mus musculus [12] = test: Inhibition of hind limb tonus was tested by maximal metrazole seizure (MMS) test in mouse after 1 hr of peroral administration; assay type: functional; details: Hindlimb, po; method in brief: as §2
Mus musculus [13] = test: Inhibition of hind limb tonus was tested by maximal electroshock test (MES) in mouse after 1 hr of peroral administration of compound; assay type: functional; details: Hindlimb, po; method in brief: as §1

| Structure (SMILES) | ED50 (Mus musculus [1]) | ED50 (Mus musculus [2]) | TD50 at 1 h [3] | further results |
| --- | --- | --- | --- | --- |
| Cc1ccccc1-c1nnc(N(Cc2ccccc2)N(C)C)s1.Cl | > 200 mg/kg | > 100 mg/kg | – | – |
| CN(C)N(C)c1nnc(-c2ccccc2Cl)s1.Cl | 53 mg/kg | > 100 mg/kg | 347 mg/kg | – |
| CNN(c1nnc(-c2ccccc2Cl)s1)C(C)C | > 100 mg/kg | > 100 mg/kg | – | – |
| CC(C)N(N)c1nnc(-c2ccccc2Cl)s1 | 54 mg/kg | > 100 mg/kg | > 800 mg/kg | – |
| Cc1ccccc1-c1nnc(NNc2ccccc2)s1 | > 100 mg/kg | > 100 mg/kg | – | – |
| Cc1ccccc1-c1nnc(N(C)NC(c2ccccc2)c2ccccc2)s1 | > 200 mg/kg | > 200 mg/kg | – | – |
| Cl.NN(Cc1ccccc1)c1nnc(-c2ccccc2-c2ccccc2)s1 | > 200 mg/kg | > 200 mg/kg | – | – |
| CN(N)c1nnc(Cc2ccccc2)s1.Cl | 11 mg/kg | 25 mg/kg | 280 mg/kg | – |
| CN(N)c1nnc(-c2ccc(-c3ccccc3)cc2)s1 | > 200 mg/kg | – | – | – |
| CNN(Cc1ccccc1)c1nnc(-c2ccccc2Cl)s1.Cl | > 100 mg/kg | > 100 mg/kg | – | – |
| Cc1ccccc1-c1nnc(N(C)NC2CCCC2)s1.Cl | 110 mg/kg | 81 mg/kg | – | – |
| Cl.NN(c1nnc(-c2ccccc2Cl)s1)C1CCCCC1 | > 100 mg/kg | > 100 mg/kg | – | – |
| Cc1ccccc1-c1nnc(N(N)C(C)C)s1.Cl | 54 mg/kg | 49 mg/kg | – | – |
| Cl.Clc1ccccc1-c1nnc(NNCc2ccccc2)s1 | > 100 mg/kg | > 100 mg/kg | – | – |
| CC(C)NNc1nnc(-c2ccccc2-c2ccccc2)s1 | 35 mg/kg | 44 mg/kg | – | – |
| NN(Cc1ccccc1)c1nnc(-c2ccccc2Cl)s1 | 186 mg/kg | 143 mg/kg | – | – |

| Structure (SMILES) | ED50 (Mus musculus [1]) | ED50 (Mus musculus [2]) | TD50 at 1 h [3] | further results |
| --- | --- | --- | --- | --- |
| CCCCCCOc1ccccc1-c1nnc(NNC2CCCC2)s1.Cl | > 100 mg/kg | > 100 mg/kg | – | – |
| CNN(C)c1nnc(-c2ccccc2-c2ccccc2)s1.Cl | ~100 mg/kg | > 100 mg/kg | – | – |
| CCCCCCOc1ccccc1-c1nnc(NNC(C)C)s1.Cl | > 100 mg/kg | > 100 mg/kg | – | – |
| CC(C)NNc1nnc(-c2ccccc2Cl)s1 | 50 mg/kg | 50 mg/kg | 200 mg/kg | – |
| CN(N)c1nnc(-c2cccc(Oc3ccccc3)c2)s1 | 100 mg/kg | 111 mg/kg | – | – |
| CN(N)c1nnc(-c2ccccc2Oc2ccccc2)s1.Cl | 33 mg/kg | 33 mg/kg | < 400 mg/kg | – |
| CNN(C)c1nnc(-c2ccccc2C)s1 | 10 mg/kg | 23 mg/kg | 72 mg/kg | – |
| Cl.NNc1nnc(-c2ccccc2-c2ccccc2)s1 | 28 mg/kg | 33 mg/kg | 627 mg/kg | Decrease in blood pressure (Rattus norvegicus [4]): 18% |
| NC(=O)N1c2ccccc2C=Cc2ccccc21 [CARBAMAZEPINE] | – | – | – | PI [5]: 2.51; ED50 (Rattus norvegicus [6]): 5 mg/kg; ED50 (Rattus norvegicus [7]): 3 mg/kg; ED50 (Rattus norvegicus [8]): 2 mg/kg; ED50 (Rattus norvegicus [9]): 7 mg/kg; ED50 (Rattus norvegicus [10]): 4 mg/kg; ED50 (Mus musculus [11]): 6 mg/kg; ED50 (Mus musculus [12]): 11 mg/kg; ED50 (Mus musculus [13]): 20 mg/kg |
| Cc1ccccc1-c1nnc(N(C)NC(C)C)s1.Cl | 35 mg/kg | 38 mg/kg | – | – |
| CCCCN(N)c1nnc(-c2ccccc2C)s1.Cl | 119 mg/kg | 60 mg/kg | – | – |
| CCCCCCOc1ccccc1-c1nnc(N(C)NC)s1.Cl | < 250 mg/kg | 39 mg/kg | – | – |
| Cc1ccccc1-c1nnc(N(C)N(C)C)s1 | 25 mg/kg | 68 mg/kg | 167 mg/kg | – |
| CCCCCCOc1ccccc1-c1nnc(N(C)N)s1.Cl | 26 mg/kg | 27 mg/kg | ~160 mg/kg | – |
| Cc1ccccc1-c1nnc(NN(C)C)s1.Cl | 60 mg/kg | > 100 mg/kg | > 250 mg/kg | – |
| Clc1ccccc1-c1nnc(NNc2ccccc2)s1 | > 100 mg/kg | > 200 mg/kg | – | – |
